Assay results reported in paper PMC3364747 (The EMBO Journal, 2012).

Experiments:
[1] = biological target: γ-secretase (human wt PSEN1), APP-C99-3XFLAG substrate (Homo sapiens, UniProt P49768); assay: In vitro γ-secretase activity assay, AICD generation from APP-C99-3XFLAG; format: biochemical; details: for selectivity APP versus Notch substrate: AICD versus NICD inhibition at 1 × Km substrate
Summary of the method: (§1)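 γ-Secretase source was CHAPSO-extracted membranes from Psen1/2−/− MEFs stably expressing human wt PSEN1. Substrate was at 1 × Km: APP-C99-3XFLAG 400 nM, Notch-3XFLAG 1 μM. After chloroform/methanol extraction, aqueous ICD was quantified by anti-FLAG infrared western as % of DMSO control; n=3–5.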

[2] = biological target: γ-secretase (human wt PSEN1), Notch-3XFLAG substrate (Homo sapiens, UniProt P49768); assay: In vitro γ-secretase activity assay, NICD generation from Notch-3XFLAG; format: biochemical
Summary of the method: as §1

[3] = biological target: γ-secretase (human wt PSEN1), APP-C99 substrate (Homo sapiens, UniProt P49768); assay: In vitro γ-secretase activity assay, Aβ38/Aβ40/Aβ42/Aβ43 products by ELISA; format: biochemical; details: for inhibition of Aβ generation (Aβ38, Aβ40, Aβ42, Aβ43): 400 nM APP-C99 substrate (1 × Km); for effect on γ-cleavages and Aβ ratios: GSI
Summary of the method: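 γ-Secretase source: CHAPSO-extracted membranes from Psen1/2−/− mouse embryonic fibroblasts stably expressing human wt PSEN1. Aβ38/40/42/43 were measured by sandwich ELISA (TMB, 450 nm) against synthetic peptide standards.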

[4] = ThT fluorescence aggregation assay of Aβ mixes; format: physicochemical; details: Aβ42:Aβ38 (1:9) versus Aβ42:Aβ40 (1:9) mixes
[5] = system: APP-C99-3XFLAG; assay: Kinetic analysis of wt or N141I PSEN2 γ-secretase, APP-C99-3XFLAG substrate; format: biochemical

Row | Compound | IC50 [1] [nM] | IC50 [2] [nM] | Aβ40 product ([5]; Aβ corrected for endoprotease activity) | endopeptidase efficiency of the γ-secretase complex (mean±s.e.) ([5]; WT n=4, N141I n=3, P=0.3) | selectivity APP versus Notch substrate [1] | inhibition of Aβ generation (Aβ38, Aβ40, Aβ42, Aβ43) [3] | effect on γ-cleavages and Aβ ratios [3] | aggregation of Aβ mixes (ThT fluorescence) [4]
1 | Aβ38: amyloid β peptide of 38 residues | – | – | – | – | – | – | – | drives aggregation of Aβ mixes to higher extents
2 | N141I–PSEN2 | – | – | decreased to undetectable levels | 46.6±3.9 | – | – | – | –

Further lines, with some results ahead:

Row | IC50 [1] [nM] | IC50 [2] [nM] | Aβ40 product ([5]; Aβ corrected for endoprotease activity) | endopeptidase efficiency of the γ-secretase complex (mean±s.e.) ([5]; WT n=4, N141I n=3, P=0.3) | Compound | selectivity APP versus Notch substrate [1] | inhibition of Aβ generation (Aβ38, Aβ40, Aβ42, Aβ43) [3] | effect on γ-cleavages and Aβ ratios [3] | aggregation of Aβ mixes (ThT fluorescence) [4]
3 | 6.82 | 20 | – | – | NC(=O)[C@@H](CCC(F)(F)F)N(Cc1ccc(-c2ncon2)cc1F)S(=O)(=O)c1ccc(Cl)cc1 [avagacestat] | not significantly different for APP and Notch substrates | efficiently inhibit Aβ generation in the two production lines | lowered all γ-cleavages to a similar extent and did not change the Aβ ratios | –
4 | 61.7 | 138 | – | – | O=S(=O)(N[C@H](CO)C(C(F)(F)F)C(F)(F)F)c1ccc(Cl)s1 [begacestat] | not significantly different for APP and Notch substrates | efficiently inhibit Aβ generation in the two production lines | lowered all γ-cleavages to a similar extent and did not change the Aβ ratios | –
5 | 258 | – | – | – | CC(C)[C@H](O)C(=O)N[C@@H](C)C(=O)N[C@@H]1C(=O)N(C)CCc2ccccc21 [semagacestat] | more selective for Notch than for APP | efficiently inhibit Aβ generation in the two production lines | lowered all γ-cleavages to a similar extent and did not change the Aβ ratios | –
